Test results published in ChEMBL document CHEMBL3875163, “Novel urea and bis-urea primaquine derivatives with hydroxyphenyl or halogenphenyl substituents: Synthesis and biological evaluation” (Eur J Med Chem, 2016).

How the values were obtained:
[1] = Growth inhibition of mouse L1210 cells after 72 hrs by MTT assay; assay type: functional, cell-based; details: L1210, 72 h
[2] = Growth inhibition of human Molt4/C8 cells after 72 hrs by MTT assay; assay type: functional, cell-based; details: MOLT-4, 72 h
[3] = Growth inhibition of human CEM cells after 72 hrs by MTT assay; assay type: functional, cell-based; details: CCRF-CEM
[4] = Growth inhibition of human HeLa cells after 72 hrs by MTT assay; assay type: functional, cell-based
[5] = Growth inhibition of human MIAPaCa2 cells after 72 hrs by MTT assay; assay type: functional, cell-based; details: MIA PaCa-2, 72 h
[6] = Growth inhibition of human NCI-H460 cells after 72 hrs by MTT assay; assay type: functional, cell-based; details: NCI-H460, 72 h
Method in brief: (§1)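 Modified NCI DTP protocol: cells in DMEM with 10% FBS, 2 mM glutamine, antibiotics, 37 °C, 5% CO2; seeded 1 × 10^4 to 3 × 10^4 cells/ml on day 0, exposed to five 10-fold dilutions (10^-8 to 10^-4 M) for 72 h; solvent control. MTT read-out; quadruplicate points in three experiments; IC50 by linear regression of growth percentages bracketing 50%.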

[7] = Growth inhibition of human SW620 cells after 72 hrs by MTT assay; assay type: functional, cell-based; details: SW-620, 72 h; method in brief: as §1
[8] = Growth inhibition of human MCF7 cells after 72 hrs by MTT assay; assay type: functional, cell-based; details: MCF7, 72 h; method in brief: as §1
[9] = Antioxidant activity assessed as DPPH radical scavenging activity at 100 uM after 20 mins relative to control; assay type: functional
Method in brief: (§2)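 Compound in DMSO added to DPPH in absolute ethanol, 0.1 mM final; absorbance at 517 nm after 20 and 60 min at room temperature. At least triplicate.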

[10] = Antioxidant activity assessed as DPPH radical scavenging activity at 100 uM after 60 mins relative to control; assay type: functional; method in brief: as §2
[11] = Antioxidant activity assessed as inhibition of AAPH-induced linoleic acid lipid peroxidation at 1 x 10^-4 M by UV-absorbance method relative to control; assay type: functional
Method in brief: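 Linoleic acid peroxidation: 16 mM sodium linoleate dispersion in 0.05 M phosphate buffer pH 7.4 at 37 °C under air, initiated by AAPH (40 mM solution); compound at 1 × 10^-4 M; oxidation followed at 234 nm. At least triplicate.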

[12] = test system: Glycine max; assay: Inhibition of soybean LOX assessed as reduction in conversion of sodium linoleate to 13-hydroperoxylinoleic acid at 1 x 10^-4 M relative to control
Method in brief: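 Soybean lipoxygenase incubated at room temperature with sodium linoleate (0.1 mM) and test compound (DMSO stocks); formation of 13-hydroperoxylinoleic acid read at 234 nm. Single-point screening at 1 × 10^-4 M; IC50 from several concentrations. At least triplicate.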

inhibition [12] [%]	SMILES	IC50 [1] [µM]	IC50 [2] [µM]	IC50 [3] [µM]	IC50 [4] [µM]	IC50 [5] [µM]	IC50 [6] [µM]	IC50 [7] [µM]	IC50 [8] [µM]	Activity [9] [%]	Activity [10] [%]	inhibition [11] [%]
48.4	COc1cc(NC(C)CCCNC(=O)NNC(=O)Nc2cccc(Cl)c2)c2ncccc2c1 (configuration not stated)	27	93	81	44	74	32	25	0.22	97.9	95.1	70.8
28	COc1cc(NC(C)CCCNC(=O)NNC(=O)Nc2ccc(Br)cc2)c2ncccc2c1 (configuration not stated)	51	209	110	101	231	27	17	0.1	96.9	99	
51.4	COc1cc(NC(C)CCCNC(=O)NNC(=O)Nc2cccc(C(F)(F)F)c2)c2ncccc2c1 (configuration not stated)	4	36	6.9	4.9	5.6	20	21	0.19	98.3	91.2	52.6
39	COc1cc(NC(C)CCCNC(=O)NNC(=O)Nc2ccc(Cl)cc2)c2ncccc2c1 (configuration not stated)	58	186	108	120	≥ 250	63	48	0.18	97.6	100	42.1
11.8	COc1cc(NC(C)CCCNC(=O)Nc2cccc(Cl)c2)c2ncccc2c1 (configuration not stated)	17	21	22	17	21	37	26	11		35.7	84.1
41.6	COc1cc(NC(C)CCCNC(=O)NNC(=O)Nc2cccc(O)c2)c2ncccc2c1 (configuration not stated)	160	85	143	180	129	> 100	17	1.1	96.5	100	52.2
21.6	COc1cc(NC(C)CCCNC(=O)Nc2ccc(Cl)cc2)c2ncccc2c1 (configuration not stated)	19	24	24	18	22	34	28	12	24	37	81.9
	Cc1c(C)c2c(c(C)c1O)CCC(C)(C(=O)O)O2 (configuration not stated)											76
44.6	COc1cc(NC(C)CCCNC(=O)Nc2cccc(F)c2)c2ncccc2c1 (configuration not stated)	19	23	21	18	22	24	27	18		26	74.3
48.3	COc1cc(NC(C)CCCNC(=O)Nc2cccc(C(F)(F)F)c2)c2ncccc2c1 (configuration not stated)	9.2	20	19	14	17	21	22	3.3	31.3	47.7	71.8
39.8	COc1cc(NC(C)CCCNC(=O)Nc2ccc(F)cc2)c2ncccc2c1 (configuration not stated)	18	24	26	20	21	26	25	26		24.7	64.4
